In publication PMC6745485 (Heliyon, 2019):
Several values for one entry are separate records, joined by “and”; a condition that tells them apart may be missing. Identical values can stand only once. Entries after “also recorded” stand apart in the source; their conditions may differ. Like-named read-outs stand apart in the source and are kept apart here.

Tests used:
[1] = system: human CAR; conditions: cited from earlier work
[2] = target: T1, rat CAR (Rattus norvegicus, UniProt Q9QUS1); type: cell-based; conditions: 3–10 μM
T1 sequence (Q9QUS1 1-358): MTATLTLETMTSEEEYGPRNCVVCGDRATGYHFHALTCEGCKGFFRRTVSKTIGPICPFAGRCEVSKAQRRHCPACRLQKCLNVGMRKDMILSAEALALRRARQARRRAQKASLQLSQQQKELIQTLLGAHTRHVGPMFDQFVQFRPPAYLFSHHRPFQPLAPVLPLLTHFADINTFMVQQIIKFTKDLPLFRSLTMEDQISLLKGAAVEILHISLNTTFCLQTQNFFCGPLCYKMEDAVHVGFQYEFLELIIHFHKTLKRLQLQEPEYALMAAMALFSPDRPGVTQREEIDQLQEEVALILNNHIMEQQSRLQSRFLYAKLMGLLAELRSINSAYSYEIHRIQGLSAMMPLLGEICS
Procedure, shortened: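 Microsomal mix: NADPH-generating system plus PB/MC-induced male SD rat liver microsomes (60 mg protein) in pH 7.4 phosphate, 30 min, 37 °C; boiled-microsome control. Extracts dried, redissolved in DMSO, diluted into serum-free medium. CAR-transfected COS-1 cells dosed 12 h after transfection, 24 h exposure. Firefly/Renilla luciferase read as fold vs vehicle; 3 experiments, Student's t-test vs boiled.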

[3] = target: T2, rat PXR (Rattus norvegicus, UniProt Q9R1A7); type: cell-based; conditions: microsomes of PB- and MC-treated rats, NADPH, vs boiled microsomes
T2 sequence (Q9R1A7 1-431): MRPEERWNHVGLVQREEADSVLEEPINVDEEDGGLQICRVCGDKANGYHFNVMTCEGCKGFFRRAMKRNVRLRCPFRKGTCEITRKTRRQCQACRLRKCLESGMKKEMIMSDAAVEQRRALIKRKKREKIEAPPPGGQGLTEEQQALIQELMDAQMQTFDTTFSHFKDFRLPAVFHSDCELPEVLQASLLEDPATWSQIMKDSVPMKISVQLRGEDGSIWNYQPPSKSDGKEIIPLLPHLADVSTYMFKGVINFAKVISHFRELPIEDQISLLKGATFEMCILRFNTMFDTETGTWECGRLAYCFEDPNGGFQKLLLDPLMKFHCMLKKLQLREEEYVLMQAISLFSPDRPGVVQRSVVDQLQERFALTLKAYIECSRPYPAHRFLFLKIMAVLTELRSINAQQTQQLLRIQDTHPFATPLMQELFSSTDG
Procedure, shortened: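 Test compound (1 μmol) incubated 30 min at 37 °C in 0.1 M K,Na-phosphate pH 7.4. Mix held an NADPH-generating system and liver microsomes (60 mg protein) from male SD rats given PB 80 mg/kg i.p. plus MC 25 mg/kg p.o. daily for 3 d. Boiled microsomes were the control. Ethyl acetate extract went into DMSO and onto transfected COS-1 cells for 24 h. Normalized firefly/Renilla fold vs vehicle; n=3, t-test.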

[4] = target: T3, rat PPARα (Rattus norvegicus, UniProt P37230); experiment: Rat PPARα reporter gene assay in COS-1 cells; type: cell-based; conditions: concentration showing 20% of the agonistic activity of 30 μM BZF; ±SD
T3 sequence (P37230 1-468): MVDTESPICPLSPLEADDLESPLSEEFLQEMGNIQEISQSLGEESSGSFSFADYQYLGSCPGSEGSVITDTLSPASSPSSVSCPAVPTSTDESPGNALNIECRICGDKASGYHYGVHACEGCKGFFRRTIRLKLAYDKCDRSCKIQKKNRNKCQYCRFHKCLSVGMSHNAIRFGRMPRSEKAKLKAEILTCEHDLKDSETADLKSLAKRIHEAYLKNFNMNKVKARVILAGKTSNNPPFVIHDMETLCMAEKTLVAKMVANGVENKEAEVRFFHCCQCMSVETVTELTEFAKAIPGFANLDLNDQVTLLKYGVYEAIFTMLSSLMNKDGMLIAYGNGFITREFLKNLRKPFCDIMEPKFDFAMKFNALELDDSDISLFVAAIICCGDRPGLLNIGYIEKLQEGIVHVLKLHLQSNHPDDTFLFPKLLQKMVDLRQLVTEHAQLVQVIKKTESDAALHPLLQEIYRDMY

[5] = target: T2, rat PXR; experiment: Rat PXR reporter gene assay in COS-1 cells; type: cell-based; conditions: concentration showing 20% of the agonistic activity of 1 μM PCN; ±SD
Procedure, shortened: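 COS-1 cells (1×10^4/well) co-transfected with rat PXR expression, reporter and Renilla control plasmids via jetPEI. After 24 h, test compound or 0.1% DMSO added in serum-free D-MEM for 24 h. Dual-luciferase read-out, firefly normalized to Renilla, fold vs vehicle. REC20: concentration reaching 20% of 1 μM PCN activity. Mean ± SD, ≥3 experiments in duplicate; Dunnett's test.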

[6] = target: T1, rat CAR; experiment: Rat CAR reporter gene assay in COS-1 cells; type: cell-based
[7] = system: mouse CAR; conditions: cited from earlier work
[8] = system: mouse PPARα; conditions: among 12 pyrethroid pesticides; ref Takeuchi et al., 2006; cited from earlier work

CC(C)C(C(=O)OC(C#N)c1cccc(Oc2ccccc2)c1)c1ccc(Cl)cc1 (stereo not shown) [fenvalerate]
Human CAR agonistic activity ([1]; ref Abass et al. (2012)): possessed agonistic activity
Human CAR agonistic activity ([1]; ref Baldwin and Roling (2009)): agonists
Change of CAR inverse agonistic activity after incubation with liver microsomes [2]: tended to decrease
Change of PXR activity upon incubation with rat liver microsomes [3]: markedly decreased; also recorded: significantly decreased
Agonistic activity REC20 PPARα [4]: - ^c (No effect (REC20 > 30 μM))
Agonistic activity REC20 PXR [5]: 0.617 ± 0.138 µM
Effect on CAR activation induced by artemisinin ([6]; artemisinin 10 μM, test compound 0.1–30 μM): significantly inhibited CAR activation by artemisinin
Agonistic activity REC20 CAR ([6]; concentration showing 20% of the agonistic activity of 30 μM artemisinin, ±SD): - ^c (No effect (REC20 > 30 μM))
Inverse agonistic activity RIC20 CAR ([6]; concentration showing 80% of the activity of the vehicle control, ±SD): 0.846 µM and 0.846 ± 0.394 µM
CAR inverse agonistic activity (in words) ([6]; up to 30 μM): showed CAR inverse agonistic activity
Mouse CAR agonistic activity ([7]; ref Abass et al. (2012)): not mouse CAR
Mouse CAR agonistic activity ([7]; ref Baldwin and Roling (2009)): agonists

pyrethrin
Mouse PPARα activation [8]: activated mouse PPARα
